bCat KO growth: beta-catenin-lacking colon tumor cell growth suppression. HCT116 beta-catenin knockout viability, CellTiter-Glo, 60 h; stronger effect = lower value. viability, % at 10 µM. actives 1.5% (n = 140,000). AID 818;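 active = viability at or under a set limit, the compound median less 4 SD, cut at about 6% in these data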;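 note: 0% = Hyamine 1622 control at 20 µM and 100% = untreated cell control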
Autophagy HCS: alters autophagy in cells | AID 463193 | actives 0.98% (n = 190,000) | calls only at 10 µM (by protocol) | MEF GFP-LC3 puncta imaging; test concentration mostly 10 µM;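 active = percentage of spot-positive cells more than 3 SD above its plate mean, without a fluorescence outlier flag or 80% toxicity; inconclusive = no clear call, values can overlap the other calls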;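 note: spot-positive cell cutoff set from DMSO-treated cells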
PTEN del growth: growth suppressors of cells with PTEN tumor suppressor deletion. AID 827. viability, % at 10 µM. HCT116 PTEN-null viability, CellTiter-Glo, 60 h; stronger effect = lower value. actives 1.2% (n = 140,000);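 active = viability at or below a set limit, 4 SD under the median of all tested compounds, cut at about 3.7% in these data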;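 note: PTEN knockout HCT116 line with beta catenin targeted HCT116 as companion control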
Lmaj promast: inhibitors of Leishmania major promastigote growth | Leishmania major promastigotes, resazurin fluorescence viability | actives 9% (n = 200,000) | inhibition, % at 10 µM | AID 1063; in the data active = inhibition above about 50%;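 note: promastigotes grown with compound for 44 hours at 28 °C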
Dynein transport: blocks dynein driven cargo transport along microtubules. z-score, hits read low. 3617.4 mouse cells, GR-EGFP nuclear translocation imaging; test concentration mostly 20 µM; stimulated with dexamethasone, 1 µM; stronger effect = lower value. actives 0.47% (n = 220,000);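 active = plate z-score of nuclear minus cytoplasmic receptor signal below a set negative limit, without overly bright fluorescence or cell loss, cut at about -3.5 in these data, passing the limit was not always enough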;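 note: z-score of nuclear minus cytoplasmic ring GR-EGFP intensity difference per well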
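Buffer or medium: tet-free, stripped-serum medium; reagent: dexamethasone at 1.0 µM final, 30 min; incubation: 48 h induction, 1 h compound, 30 min dex at 37 °C; measured by: formaldehyde fixation, Hoechst nuclear stain, 10x automated fluorescence imaging; read-out: nuclear-to-cytoplasmic GR-EGFP distribution per well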
Dynein inh conf: dynein cargo transport inhibition, confirmation; actives 69% (n = 1,000); shares compounds with Dynein transport; calls only at 20 µM; 3617.4 GR-EGFP nuclear translocation imaging, dexamethasone-induced;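 active = inhibition of receptor movement into the nucleus at or above a set limit in both runs, with normal cell brightness and cell count; inconclusive = limit reached in only one run, brightness and count normal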;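 note: dexamethasone at 1 µM final in well for 30 min; nuclear minus cytoplasmic GR-EGFP mean intensity difference in channel 2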
Numbers without * were called inactive. Rows were chosen to be rich in hits. Some 9.2% of all compounds tested hit in one or more screens of this group.

For Cc1cc(C)n2nc(Sc3ncccc3[N+](=O)[O-])nc2n1 the results were Dynein transport -0.149.
For C#CC(=O)N(c1cccc(OC)c1)C(C(=O)NC1CCCC1)c1cccs1 (stereo not drawn) the results were bCat KO growth 0.5*, Autophagy HCS inactive, PTEN del growth 1.0*, Lmaj promast 100.4*, Dynein transport -5.3* and Dynein inh conf active.
For CCC1(C)Cc2ccccc2C(Nc2c(C)n(C)n(-c3ccccc3)c2=O)=N1 (stereo not drawn) the results were bCat KO growth 92.0, Autophagy HCS inactive, PTEN del growth 84.3, Lmaj promast 1.3 and Dynein transport 2.81.
For Cc1cccc(N2CCN(C(=O)Cn3sc4nc(C)cc(C)c4c3=O)CC2C)c1 (stereo not drawn) the results were bCat KO growth 1.6*, Autophagy HCS inactive, PTEN del growth 1.4*, Lmaj promast -14.4, Dynein transport -4.4* and Dynein inh conf inconclusive.
Cc1cccc(C)c1NC(=O)CN1C(=O)N(C)Cc2ccccc21 was read as Autophagy HCS inactive, Lmaj promast -5.7 and Dynein transport -1.05.
`CC(C)(C)n1nnnc1C(c1cccs1)N(Cc1ccc(Cl)cc1)CC1CCCO1` (stereo not drawn) gave bCat KO growth 12.9, Autophagy HCS inactive, PTEN del growth 21.4, Lmaj promast 25.1 and Dynein transport -0.209.
For CS(=O)(=O)c1ccc(S(=O)CC(=O)Oc2ccc(Cl)cc2)c([N+](=O)[O-])c1 (stereo not drawn) the results were Autophagy HCS inactive, Lmaj promast 9.6, Dynein transport -6.52* and Dynein inh conf active.
For CN1CC=C2C(C#N)=C(N)C(C#N)(C#N)C(Cc3ccccc3)C2C1 (stereo not drawn) the results were bCat KO growth 94.2, Autophagy HCS inconclusive, PTEN del growth 93.7, Lmaj promast 17.4, Dynein transport -4.63 and Dynein inh conf inactive.
Screening CCOC(=O)c1c(C)n(-c2ccccc2)c2ccc(O)cc12 returned Autophagy HCS inactive, Lmaj promast -3.6 and Dynein transport -1.2.
For CC(C)CC1NC(=O)N(CC(=O)NC2CCCc3ccccc32)C1=O (stereo not drawn) the results were Autophagy HCS inactive, Lmaj promast 0.6 and Dynein transport 0.465.
For CCOC(=O)C1=C(CSc2nc(-c3ccncc3)ccc2C#N)OC(N)=C(C#N)C1c1ccc(OC)cc1 (stereo not drawn) the results were bCat KO growth 118.6, Autophagy HCS inactive, PTEN del growth 104.7, Lmaj promast 13.1, Dynein transport -5.83 and Dynein inh conf inactive.
For COc1ccc([N+](=O)[O-])c(S(=O)(=O)c2ccc(Cl)cc2)n1 the results were Dynein transport -4.95* and Dynein inh conf active.
For COc1ccc(Nc2ncc(C#N)c(N)n2)c(OC)c1 the results were Dynein transport -0.214.
For CCOC(=O)c1c(-c2ccccc2)csc1NC(=O)/C(C#N)=C/c1ccc(O)c(OC)c1 the results were bCat KO growth 79.7, Autophagy HCS active, PTEN del growth 82.5, Lmaj promast 2.8, Dynein transport -4.75* and Dynein inh conf active.
`ClC1=C(Cl)C(Cl)=C(Cl)C1=C/C=C/c1ccccc1` gave Dynein transport -4.08* and Dynein inh conf inactive.
`COc1ccc(N=C2S/C(=C\c3ccc(N4CCOCC4)o3)C(=O)N2CCc2c[nH]c3ccccc23)cc1` gave bCat KO growth 1.9*, Autophagy HCS active, PTEN del growth 1.6*, Lmaj promast 100.5*, Dynein transport -9.05 and Dynein inh conf active.
For O=C(CSc1nnnn1-c1cccc(F)c1)Nc1nc2ccccc2s1 the results were bCat KO growth 92.9, Autophagy HCS inactive, PTEN del growth 93.6, Lmaj promast -5.3 and Dynein transport -0.954.
For CCOC(=O)C1CCN(C(=O)Nc2ccc3nc(-c4ccco4)c(-c4ccco4)nc3c2)CC1 the results were bCat KO growth 76.1, Autophagy HCS inactive, PTEN del growth 77.3, Lmaj promast 96.1*, Dynein transport -4.54* and Dynein inh conf inactive.
O=C(Nc1ccc(S(=O)(=O)N2CCOCC2)cc1)c1cc(-c2ccccc2O)n[nH]1 was read as Dynein transport -0.34.
For COC(=O)c1cc(=O)n(CCc2ccc(OC)c(OC)c2)c(=Nc2ccc(F)c(Cl)c2)s1 the results were bCat KO growth 2.4*, Autophagy HCS inactive, PTEN del growth 3.7*, Lmaj promast 98.3*, Dynein transport -4.02* and Dynein inh conf active.
For CN1CCN(C2OC(=O)c3ccccc32)CC1 (stereo not drawn) the results were bCat KO growth 84.4, Autophagy HCS inactive, PTEN del growth 85.1, Lmaj promast -5.9 and Dynein transport -0.213.
For N#C/C(=C\c1cccc([N+](=O)[O-])c1)C(=O)NCc1ccc(Cl)cc1 the results were Autophagy HCS inactive, Lmaj promast 50.6*, Dynein transport -6.8* and Dynein inh conf active.
For O=c1c(Cl)c(Cl)cnn1Cc1nnc(-c2ccc(Cl)cc2)o1 the results were Autophagy HCS inactive, Lmaj promast 99.7*, Dynein transport -4.78* and Dynein inh conf active.
Screening Cc1nc2ccccc2c(=O)n1/N=C/c1cn[nH]c1-c1ccccc1 returned Dynein transport -0.129.
For Cc1ccc(S(=O)(=O)NC2OC(=O)C(Cl)=C2Cl)cc1 (stereo not drawn) the results were bCat KO growth 89.8, Autophagy HCS inactive, PTEN del growth 89.1, Lmaj promast -6.5, Dynein transport -3.64* and Dynein inh conf inactive.
NC(=O)c1cccnc1Sc1ccc(Cl)cc1 was read as bCat KO growth 91.0, Autophagy HCS inactive, PTEN del growth 104.5, Lmaj promast 32.9 and Dynein transport 0.351.
`C=CCSc1nc2ccccc2n1C(=O)/C=C/c1cc(OC)c(OC)c(OC)c1` gave bCat KO growth 3.1*, Autophagy HCS inactive, PTEN del growth 2.4*, Lmaj promast 5.3, Dynein transport -6* and Dynein inh conf active.
O=C(O)C1C2C=CC(C2)C1C(=O)NCc1ccccn1 (stereo not drawn) was read as bCat KO growth 96.3, Autophagy HCS inactive, PTEN del growth 112.5, Lmaj promast -1.7 and Dynein transport 0.415.
For CCC1(C)CC2(CCCN(CCC(=O)c3ccccc3)C2)CCO1 (stereo not drawn) the results were Autophagy HCS inactive, Lmaj promast 69.3*, Dynein transport -3.75* and Dynein inh conf inactive.
For CN(C)C(=O)CSc1nc(SCC(=O)N(C)C)n(-c2ccccc2)n1 the results were bCat KO growth 103.8, Autophagy HCS inactive, PTEN del growth 103.6, Lmaj promast 1.2 and Dynein transport 0.606.
Screening COc1cccc(C2CC(C(F)(F)F)n3nc(C(=O)NCc4cccnc4)cc3N2)c1 (stereo not drawn) returned bCat KO growth 91.1, Autophagy HCS inactive, PTEN del growth 95.5, Lmaj promast -7.1, Dynein transport -3.59* and Dynein inh conf inactive.
CCOC(=O)c1sc2nc(C)c([N+](=O)[O-])c(COC)c2c1N was read as Autophagy HCS inactive, Lmaj promast -8.7 and Dynein transport -0.365.
`C=CCNCCCOc1ccc(Cl)cc1C(C)(C)C` gave Autophagy HCS inactive, Lmaj promast 99.6*, Dynein transport -6.67* and Dynein inh conf inactive.
Screening COC(=O)c1cc2c(s1)-c1ccc(OC)cc1CC2 returned Dynein transport 1.65.
Screening CCOc1cc(/C=C2/COc3ccccc3C2=O)ccc1OCC(=O)N(C)C returned Autophagy HCS inactive, Lmaj promast 100.4*, Dynein transport -3.56* and Dynein inh conf active.
Screening O=C(NCc1ccc2c(c1)OCO2)C1CCN(S(=O)(=O)N2CCCCC2)CC1 returned bCat KO growth 95.9, Autophagy HCS inactive, PTEN del growth 90.0, Lmaj promast -1.7 and Dynein transport 0.454.

Compound activity from PubChem BioAssay.
